Most compounds without a hit are left out; they make up all but 2.9% or so of the library.
Apaf1 inhib: inhibitors of human Apaf-1 apoptosome | O14727 | reconstituted apoptosome caspase-3 activity, DEVD-Rh110 fluorescence | inhibition, % at 20 µM | 330,000 compounds, 0.71% hits | AID 489030; active means inhibition of at least 40% at 20 µM;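 further: plate controls were DMSO wells for no effect and DEVD-CHO caspase inhibitor wells for full effect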
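Material: reconstituted apoptosome with Apaf-1, cytochrome c, caspase-9, procaspase-3, dATP. Technique: Rh110 fluorescence intensity. Buffer or medium: pH 7.5 Hepes buffer with CHAPS, BSA, DTT. Times: 30 min plus 50 min, RT.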
PfG6PD inh: PfG6PD (Plasmodium falciparum) enzyme inhibition; inhibition, % at 20 µM; 350,000 compounds, 0.78% hits; AID 504690; PfGluPho enzyme, NADPH resazurin-diaphorase fluorescence;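 active means inhibition reaching at least a set limit at 20 µM in the primary screen, cut at about 59% in these data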;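 further: 0% = DMSO wells with substrate and 100% = DMSO wells lacking glucose-6-phosphate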
EBNA-1 inh: blocks EBNA-1 binding to DNA; AID 1950; EBNA-1 DNA binding, fluorescence polarization; inhibition, % at 14.8 µM; 300,000 compounds, 0.34% hits; in the data active means inhibition above about 28%
UBC13 inh: blocks human UBC13 polyubiquitin chain formation | P61088 | TR-FRET | inhibition, % at 20 µM | 330,000 compounds, 0.47% hits; in the data active means inhibition above about 45%, passing the limit was not always enough
Target sequence (P61088 whole entry, looked up): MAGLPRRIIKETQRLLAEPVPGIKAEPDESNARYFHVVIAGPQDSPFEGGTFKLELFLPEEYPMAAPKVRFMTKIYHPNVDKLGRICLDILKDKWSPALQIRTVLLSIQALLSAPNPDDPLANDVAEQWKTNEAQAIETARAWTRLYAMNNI
M18AAP inhibitor: PfM18AAP enzyme inhibition; 290,000 compounds, 1.2% hits; recombinant PfM18AAP, H-Glu-NHMec fluorogenic cleavage; AID 1822; inhibition, % at 7.35 µM;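 active means inhibition above the campaign mean inhibition over all tested compounds plus 3 SD, cut at about 28% in these data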;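 further: 0% = plate median of test compound wells and 100% = 2 mM ZnCl2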
ZTA DNA inh: blocks Epstein-Barr virus ZTA, an EBNA-1 counter-screen. P03206. ZTA-DNA binding, fluorescence polarization. inhibition, % at 11 µM. 320,000 compounds, 0.15% hits. AID 2234; in the data active means inhibition above about 33%
Target sequence (P03206 whole entry, looked up): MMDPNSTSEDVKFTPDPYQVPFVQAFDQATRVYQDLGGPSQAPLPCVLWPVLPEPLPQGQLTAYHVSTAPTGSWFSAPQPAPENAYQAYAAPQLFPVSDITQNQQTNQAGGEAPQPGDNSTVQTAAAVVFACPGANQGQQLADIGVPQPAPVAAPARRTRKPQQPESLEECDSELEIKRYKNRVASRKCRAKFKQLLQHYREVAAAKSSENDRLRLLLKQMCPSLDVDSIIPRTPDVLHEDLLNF
Casp3 UBC13 ctr: inhibits human caspase-3 in UBC13 counter-screen; shares compounds with UBC13 inh; inhibition, % at 20 µM; 1,400 compounds, 4% hits; Recombinant caspase-3, Caspase-Glo 3/7 luminescence, 60 min;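 active means mean inhibition across replicates above about 26%, limit read from the data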;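 further: plate controls were DMSO with caspase-3 for no effect and DMSO wells lacking enzyme for full effect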
Target sequence (P42574 whole entry, looked up): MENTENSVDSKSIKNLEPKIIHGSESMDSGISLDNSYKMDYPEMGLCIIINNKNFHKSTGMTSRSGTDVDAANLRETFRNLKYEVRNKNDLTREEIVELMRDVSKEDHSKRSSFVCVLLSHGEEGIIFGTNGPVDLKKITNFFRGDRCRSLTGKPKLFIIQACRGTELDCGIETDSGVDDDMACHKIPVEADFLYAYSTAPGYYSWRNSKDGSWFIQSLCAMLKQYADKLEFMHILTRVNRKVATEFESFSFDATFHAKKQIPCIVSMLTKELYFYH
UBC13 conf: human UBC13 polyubiquitin inhibition, confirmed; shares compounds with UBC13 inh; UBC13 polyubiquitination, TR-FRET, biochemical; inhibition, % at 10 µM; 1,400 compounds, 68% hits; AID 488859; in the data active means inhibition above about 45%
Numbers without * were called inactive.

`C#CCOCCOCCOCCNc1nc(N2CCN(C(=O)[C@H](CCCCN)n3cc(CCC(=O)O)nn3)CC2)nc(N2CCN(C(=O)[C@H](Cc3ccc(O)cc3)n3cc(CCO)nn3)CC2)n1` gave PfG6PD inh 2.4.
For CCCCN(C)CCNC(=O)c1ccc(Cn2c(=S)[nH]c3ccc(Br)cc3c2=O)cc1 the results were Apaf1 inhib 29.2, PfG6PD inh -6.0, EBNA-1 inh 0.4, UBC13 inh 48.3*, M18AAP inhibitor -2.1, ZTA DNA inh 4.3, Casp3 UBC13 ctr 33.5* and UBC13 conf 48.2*.
`CCCCCc1cc(=O)oc2c(C(CCN3CCCCC3)c3ccc(OC)cc3)c(OC)cc(OC)c12` (stereo unspecified) gave Apaf1 inhib 38.2, PfG6PD inh 18.8, EBNA-1 inh -10.5, UBC13 inh 83.8*, ZTA DNA inh -3.3, Casp3 UBC13 ctr -1.3 and UBC13 conf 62.8*.
Screening COc1ccc(S(=O)(=O)N2CCN(c3ccc4nnc(-c5ccccc5)n4n3)CC2)cc1 returned Apaf1 inhib 64.9*, PfG6PD inh 24.7, EBNA-1 inh -10.4, UBC13 inh 51.2*, M18AAP inhibitor -0.1, ZTA DNA inh -1.5, Casp3 UBC13 ctr -4.3 and UBC13 conf 32.1.
Screening CC(C)CC(C(=O)NC(C)(C)C)N(CC1CCCO1)C(=O)c1snc(C(N)=O)c1N (stereo unspecified) returned Apaf1 inhib -0.1, PfG6PD inh -5.0, EBNA-1 inh -17.9, UBC13 inh 78.4*, M18AAP inhibitor 4.8, ZTA DNA inh -4.0, Casp3 UBC13 ctr -3.8 and UBC13 conf 80.7*.
For C=C[C@](C)(CC[C@@]1(C)C(C)CC(OC2OC(C)C(OC3OC(COC(C)=O)C(O)C(O)C3O)C(O)C2O)[C@@]2(C)C(C)=CCCC12)OC1OC(C)C(O[C@@H]2O[C@@H](C)C(O)C(O)[C@H]2O)C(O)C1O (stereo partly specified) the results were Apaf1 inhib -1.6, PfG6PD inh -13.3, UBC13 inh 53.5*, Casp3 UBC13 ctr 2.3 and UBC13 conf 57.7*.
For O=[N+]([O-])c1ccc(NC(=S)NCCc2ccccc2)cc1 the results were Apaf1 inhib -1.3, PfG6PD inh 18.4, EBNA-1 inh -0.2, UBC13 inh 5.4, M18AAP inhibitor -1.3 and ZTA DNA inh -26.0.
For CCCCc1nn2c(N)c(/C=C3\C=Nc4ccccc43)c(=O)nc2s1 the results were Apaf1 inhib -458.8, PfG6PD inh -11.1, EBNA-1 inh 2.2, UBC13 inh -3.3, M18AAP inhibitor 0.6 and ZTA DNA inh 5.0.
Screening Cc1cc(C)cc(NC2=CC(=O)CC(c3ccco3)C2)c1 (stereo unspecified) returned Apaf1 inhib -0.2, PfG6PD inh 2.0, EBNA-1 inh 5.4, UBC13 inh 1.4, M18AAP inhibitor 25.7 and ZTA DNA inh -4.5.
Screening Cc1nc(C(=O)NNC(=O)c2ccc(Cl)cc2)cs1 returned Apaf1 inhib -1.5, PfG6PD inh 3.3, EBNA-1 inh 3.2, UBC13 inh -8.3, M18AAP inhibitor 3.9 and ZTA DNA inh 10.1.
For CC(/C=C/c1ccc2c(c1)OCO2)=N\NC(=O)COc1ccccc1C the results were Apaf1 inhib 22.4, PfG6PD inh -3.9, EBNA-1 inh 21.1, UBC13 inh 1.3, M18AAP inhibitor 7.0 and ZTA DNA inh -4.0.
For CNC(=O)c1c(NC(=O)c2cccc(N3C(=O)CCC3=O)c2)sc2c1CCC2 the results were Apaf1 inhib -19.4, PfG6PD inh 5.7, EBNA-1 inh 10.6, UBC13 inh 49.6*, M18AAP inhibitor 3.9, ZTA DNA inh 13.1, Casp3 UBC13 ctr 0.4 and UBC13 conf 11.2.
C=CCNC(=O)NC(=O)CSc1nnc(C(F)(F)F)n1C was read as Apaf1 inhib 8.6, PfG6PD inh -5.9, EBNA-1 inh 11.3, UBC13 inh 48.0*, M18AAP inhibitor 6.3, ZTA DNA inh 11.4, Casp3 UBC13 ctr -0.5 and UBC13 conf 9.2.
Cc1ccc(S(=O)(=O)n2cc(C=O)c3ccccc32)cc1 was read as Apaf1 inhib 3.8, PfG6PD inh 8.0, EBNA-1 inh -3.7, UBC13 inh 83.0*, M18AAP inhibitor 0.4, ZTA DNA inh -8.9, Casp3 UBC13 ctr 4.6 and UBC13 conf 84.8*.
For Cc1nc2ccccc2c(=O)n1/N=C/c1ccc2ccccc2c1O the results were Apaf1 inhib 3.3, PfG6PD inh 9.9, EBNA-1 inh 7.6, UBC13 inh 8.7, M18AAP inhibitor 2.2 and ZTA DNA inh -11.2.
For COc1ccc(C(=O)Nn2c(SCC(=O)NCc3ccccc3)nc3ccccc3c2=O)cc1 the results were Apaf1 inhib 8.3, PfG6PD inh -25.6, EBNA-1 inh -6.5, UBC13 inh 52.2*, M18AAP inhibitor 8.4, ZTA DNA inh 2.8, Casp3 UBC13 ctr 2.6 and UBC13 conf 58.3*.
`COc1ccccc1NC(=O)c1c(N=Cc2ccccc2O)cnn1C` gave Apaf1 inhib 10.9, EBNA-1 inh 4.1, UBC13 inh 86.7*, M18AAP inhibitor -2.8, ZTA DNA inh -11.7, Casp3 UBC13 ctr -0.9 and UBC13 conf 96.4*.
For Cc1csc2nc(COC(=O)c3ccc(Cl)c([N+](=O)[O-])c3)cc(=O)n12 the results were Apaf1 inhib -7.1, PfG6PD inh 0.7, UBC13 inh -5.3 and ZTA DNA inh 5.1.
For Cc1ccc(NC(=O)c2ccc(NCCN)c([N+](=O)[O-])c2)cc1Cl the results were Apaf1 inhib 0.8, PfG6PD inh -3.5, EBNA-1 inh -2.8, UBC13 inh 67.3*, M18AAP inhibitor 1.6, ZTA DNA inh -2.2, Casp3 UBC13 ctr -2.0 and UBC13 conf 82.9*.
COc1ccc(-c2oc(=O)c3cc(OC)c(OC)cc3c2C#CC2(O)CCCCC2)cc1 was read as Apaf1 inhib 4.0, PfG6PD inh 15.9, UBC13 inh 46.6*, Casp3 UBC13 ctr 4.5 and UBC13 conf 40.4.
CCc1nnc(N/N=C\c2ccc(OC(C)=O)c(OC)c2)n1N was read as Apaf1 inhib 0.9, PfG6PD inh 33.1, EBNA-1 inh -0.3, UBC13 inh -8.6, M18AAP inhibitor 17.7 and ZTA DNA inh 1.2.
C/C(=N\Nc1ccc(F)cc1F)c1ccc(Br)s1 was read as Apaf1 inhib 14.0, PfG6PD inh 8.3, EBNA-1 inh -3.6, UBC13 inh 4.4, M18AAP inhibitor -10.4 and ZTA DNA inh -6.0.
For CCOc1cccc(Cc2c[nH]c(=O)[nH]c2=O)c1 the results were PfG6PD inh 2.0.

From PubChem BioAssay
